The text below walks through data of ChEMBL document CHEMBL1154531, “Synthesis and structure-activity studies of novel homomorpholine oxazolidinone antibacterial agents” (Bioorg Med Chem Lett, 2009).

≈ marks a conversion by molar mass, not a printed value.

Holding throughout (assay type): functional
One experiment concerns Staphylococcus aureus. Put plainly: Antibacterial activity against Staphylococcus aureus UC-76 SA-1 by micro broth method. The essentials:
(§1)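 Minimum inhibitory concentration determined by broth microdilution and reported in μg/mL.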

Another experiment deals with Streptococcus pneumoniae. Briefly: Antibacterial activity against Streptococcus pneumoniae SV1 SP-3 by micro broth method. A digest of the protocol: as §1
The test system of the next experiment is Enterococcus faecalis. Briefly: Antibacterial activity against Enterococcus faecalis MGH-2 EF1-1 by micro broth method. The essentials: as §1
Another experiment relates to Streptococcus pyogenes. Put plainly: Antibacterial activity against Streptococcus pyogenes C-203 by micro broth method. A digest of the protocol:
as §1

Another experiment has as its system Escherichia coli. Briefly: Antibacterial activity against Escherichia coli by transcription-translation assay. A digest of the protocol: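 Cell-free E. coli coupled in vitro transcription/translation system with a luciferase reporter as read-out.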

For `C#Cc1cn(C[C@H]2CN(c3cc(F)c(N4CCCOCC4)c(F)c3)C(=O)O2)nn1`, the MIC was 4 µg/mL (≈ 9.92 µM) in the experiment with Staphylococcus aureus, 2 µg/mL (≈ 4.96 µM) in the experiment with Streptococcus pneumoniae, 2 µg/mL (≈ 4.96 µM) in the experiment on Enterococcus faecalis and 2 µg/mL (≈ 4.96 µM) against Streptococcus pyogenes.
On to `CNC(=O)[C@H]1CN(c2ccc(N3CCCOCC3)c(F)c2)C(=O)O1`, for which the MIC in the experiment on Staphylococcus aureus turned out to be 16 µg/mL (≈ 47.4 µM); against Streptococcus pneumoniae, 8 µg/mL (≈ 23.7 µM); in the experiment with Enterococcus faecalis, 16 µg/mL (≈ 47.4 µM); in the experiment on Streptococcus pyogenes, 8 µg/mL (≈ 23.7 µM).
As for `CNC(=O)[C@H]1CN(c2cc(F)c(N3CCCOCC3)c(F)c2F)C(=O)O1`, the IC50 in the experiment on Escherichia coli turned out to be 18.9 µM. In addition, the MIC against Staphylococcus aureus is 16 µg/mL (≈ 42.9 µM); with Streptococcus pneumoniae, 16 µg/mL (≈ 42.9 µM); in the experiment with Enterococcus faecalis it was 32 µg/mL (≈ 85.7 µM); in the experiment on Streptococcus pyogenes, 16 µg/mL (≈ 42.9 µM).
Regarding `COC(=O)NC[C@H]1CN(c2ccc(N3CCCOCC3)cc2)C(=O)O1`, the MIC came out at 16 µg/mL (≈ 45.8 µM) against Staphylococcus aureus, 16 µg/mL (≈ 45.8 µM) in the experiment with Streptococcus pneumoniae, 16 µg/mL (≈ 45.8 µM) against Enterococcus faecalis and 8 µg/mL (≈ 22.9 µM) against Streptococcus pyogenes.
Regarding `CNC(=O)[C@H]1CN(c2ccc(N3CCCOCC3)cc2)C(=O)O1`, the MIC with Staphylococcus aureus was found to be 32 µg/mL (≈ 100 µM); against Streptococcus pneumoniae, 32 µg/mL (≈ 100 µM); with Enterococcus faecalis it was 64 µg/mL (≈ 200 µM); in the experiment on Streptococcus pyogenes, 32 µg/mL (≈ 100 µM).
`CC(=O)NC[C@H]1CN(c2ccc(N3CCCOCC3)c(F)c2)C(=O)O1` showed an IC50 with Escherichia coli of 2.3 µM. Also, the MIC worked out at 4 µg/mL (≈ 11.4 µM) in the experiment on Staphylococcus aureus, 2 µg/mL (≈ 5.69 µM) against Streptococcus pneumoniae, 2 µg/mL (≈ 5.69 µM) in the experiment with Enterococcus faecalis and 2 µg/mL (≈ 5.69 µM) against Streptococcus pyogenes.
With `CC(=O)NC[C@H]1CN(c2cc(F)c(N3CCCOCC3)c(F)c2F)C(=O)O1`, inhibition with Escherichia coli was half-maximal at 3.93 µM (IC50). The MIC stood at 2 µg/mL (≈ 5.16 µM) against Staphylococcus aureus, 1 µg/mL (≈ 2.58 µM) in the experiment on Streptococcus pneumoniae, 2 µg/mL (≈ 5.16 µM) in the experiment on Enterococcus faecalis and 2 µg/mL (≈ 5.16 µM) against Streptococcus pyogenes.
Turning to `COC(=O)NC[C@H]1CN(c2cc(F)c(N3CCCOCC3)c(F)c2)C(=O)O1`, in the experiment with Escherichia coli, the IC50 was 1.9 µM. Further, the MIC against Staphylococcus aureus worked out at 2 µg/mL (≈ 5.19 µM); with Streptococcus pneumoniae, 1 µg/mL (≈ 2.59 µM); against Enterococcus faecalis, 2 µg/mL (≈ 5.19 µM); with Streptococcus pyogenes, 1 µg/mL (≈ 2.59 µM).
Regarding `Cl.NC[C@H]1CN(c2ccc(N3CCCOCC3)c(F)c2)C(=O)O1`, the MIC against Staphylococcus aureus, against Streptococcus pneumoniae, against Enterococcus faecalis and in the experiment on Streptococcus pyogenes was > 64 µg/mL in each case.
`CC(=O)NC[C@H]1CN(c2ccc(N3CCOCC3)c(F)c2)C(=O)O1` [LINEZOLID] yielded an MIC against Streptococcus pyogenes of 2 µg/mL (≈ 5.93 µM).
As to `CC(=O)NC[C@H]1CN(c2cc(F)c(N3CCCOCC3)c(F)c2)C(=O)O1`, in the experiment on Escherichia coli, the IC50 was 1.67 µM. In addition, the MIC against Staphylococcus aureus worked out at 2 µg/mL (≈ 5.41 µM); in the experiment on Streptococcus pneumoniae, 1 µg/mL (≈ 2.71 µM); against Enterococcus faecalis, 1 µg/mL (≈ 2.71 µM); against Streptococcus pyogenes it was 1 µg/mL (≈ 2.71 µM).
Compound `CCC(=O)NC[C@H]1CN(c2cc(F)c(N3CCCOCC3)c(F)c2)C(=O)O1` showed an IC50 in the experiment on Escherichia coli of 2.1 µM. For the same compound, the MIC worked out at 2 µg/mL (≈ 5.22 µM) against Staphylococcus aureus, 2 µg/mL (≈ 5.22 µM) against Streptococcus pneumoniae, 2 µg/mL (≈ 5.22 µM) in the experiment on Enterococcus faecalis and 1 µg/mL (≈ 2.61 µM) against Streptococcus pyogenes.
Turning to `CC(=O)NC[C@H]1CN(c2ccc(N3CCCOCC3)cc2)C(=O)O1`, the MIC with Staphylococcus aureus stood at 8 µg/mL (≈ 24 µM); against Streptococcus pneumoniae, 8 µg/mL (≈ 24 µM); against Enterococcus faecalis it was 16 µg/mL (≈ 48 µM); in the experiment with Streptococcus pyogenes, 8 µg/mL (≈ 24 µM).
In the case of `CNC(=O)[C@H]1CN(c2cc(F)c(N3CCCOCC3)c(F)c2)C(=O)O1`, in the experiment with Escherichia coli, half-maximal inhibition (IC50) was put at 6.37 µM. Also, the MIC in the experiment with Staphylococcus aureus was 4 µg/mL (≈ 11.3 µM); against Streptococcus pneumoniae it was 4 µg/mL (≈ 11.3 µM); with Enterococcus faecalis it was 8 µg/mL (≈ 22.5 µM); against Streptococcus pyogenes it was 4 µg/mL (≈ 11.3 µM).
Regarding `CC(C)(C)OC(=O)NC[C@H]1CN(c2cc(F)c(N3CCCOCC3)c(F)c2)C(=O)O1`, the MIC with Staphylococcus aureus amounted to 8 µg/mL (≈ 18.7 µM); with Streptococcus pneumoniae, 16 µg/mL (≈ 37.4 µM); in the experiment on Enterococcus faecalis, 32 µg/mL (≈ 74.9 µM); against Streptococcus pyogenes, 8 µg/mL (≈ 18.7 µM).
For the compound `O=C1O[C@@H](Cn2ccnn2)CN1c1ccc(N2CCCOCC2)cc1`, the MIC is 16 µg/mL (≈ 46.6 µM) in the experiment on Staphylococcus aureus, 16 µg/mL (≈ 46.6 µM) with Streptococcus pneumoniae, 32 µg/mL (≈ 93.2 µM) against Enterococcus faecalis and 8 µg/mL (≈ 23.3 µM) in the experiment with Streptococcus pyogenes.
Regarding `NC(=O)[C@H]1CN(c2ccc(N3CCCOCC3)c(F)c2)C(=O)O1`, the MIC with Staphylococcus aureus came out at 8 µg/mL (≈ 24.7 µM); in the experiment on Streptococcus pneumoniae, 16 µg/mL (≈ 49.5 µM); in the experiment with Enterococcus faecalis, 16 µg/mL (≈ 49.5 µM); with Streptococcus pyogenes, 8 µg/mL (≈ 24.7 µM).
Turning to `CC(C)(C)OC(=O)NC[C@H]1CN(c2ccc(N3CCCOCC3)c(F)c2)C(=O)O1`, the MIC amounted to 32 µg/mL (≈ 78.2 µM) against Staphylococcus aureus, 32 µg/mL (≈ 78.2 µM) with Streptococcus pneumoniae, 64 µg/mL (≈ 156 µM) against Enterococcus faecalis and 32 µg/mL (≈ 78.2 µM) in the experiment with Streptococcus pyogenes.
Consider `O=C1O[C@@H](CO)CN1c1ccc(N2CCCOCC2)cc1`, for which the MIC in the experiment with Staphylococcus aureus, against Streptococcus pneumoniae, in the experiment with Enterococcus faecalis and in the experiment on Streptococcus pyogenes was > 64 µg/mL each time.
Turning to `NC(=O)[C@H]1CN(c2cc(F)c(N3CCCOCC3)c(F)c2)C(=O)O1`, in the experiment with Escherichia coli, the IC50 came to 5.87 µM. The MIC was 4 µg/mL (≈ 11.7 µM) with Staphylococcus aureus, 4 µg/mL (≈ 11.7 µM) against Streptococcus pneumoniae, 8 µg/mL (≈ 23.4 µM) against Enterococcus faecalis and 4 µg/mL (≈ 11.7 µM) in the experiment on Streptococcus pyogenes.
On to `C[Si](C)(C)C#Cc1cn(C[C@H]2CN(c3cc(F)c(N4CCCOCC4)c(F)c3)C(=O)O2)nn1`, for which the MIC against Staphylococcus aureus was > 32 µg/mL; against Streptococcus pneumoniae it was 4 µg/mL (≈ 8.41 µM); with Enterococcus faecalis, > 32 µg/mL; in the experiment on Streptococcus pyogenes, 2 µg/mL (≈ 4.21 µM).
As for `O=C1O[C@@H](Cn2ccnn2)CN1c1cc(F)c(N2CCCOCC2)c(F)c1`, the MIC came out at 2 µg/mL (≈ 5.27 µM) against Staphylococcus aureus, 2 µg/mL (≈ 5.27 µM) with Streptococcus pneumoniae, 2 µg/mL (≈ 5.27 µM) in the experiment with Enterococcus faecalis and 1 µg/mL (≈ 2.64 µM) in the experiment on Streptococcus pyogenes.
For the compound `NC(=O)[C@H]1CN(c2cc(F)c(N3CCCOCC3)c(F)c2F)C(=O)O1`, half-maximal inhibition in the experiment on Escherichia coli (IC50) required 23.4 µM. Further, the MIC in the experiment on Staphylococcus aureus was determined as 16 µg/mL (≈ 44.5 µM); against Streptococcus pneumoniae, 16 µg/mL (≈ 44.5 µM); against Enterococcus faecalis, 32 µg/mL (≈ 89.1 µM); with Streptococcus pyogenes, 16 µg/mL (≈ 44.5 µM).
As to `CC(C)(C)OC(=O)NC[C@H]1CN(c2ccc(N3CCCOCC3)cc2)C(=O)O1`, the MIC against Staphylococcus aureus turned out to be 16 µg/mL (≈ 40.9 µM); in the experiment on Streptococcus pneumoniae, 16 µg/mL (≈ 40.9 µM); in the experiment with Enterococcus faecalis, 32 µg/mL (≈ 81.7 µM); against Streptococcus pyogenes it was 32 µg/mL (≈ 81.7 µM).
With `O=C1O[C@@H](CO)CN1c1cc(F)c(N2CCCOCC2)c(F)c1`, the MIC was found to be 4 µg/mL (≈ 12.2 µM) in the experiment with Staphylococcus aureus, 4 µg/mL (≈ 12.2 µM) against Streptococcus pneumoniae, 8 µg/mL (≈ 24.4 µM) in the experiment on Enterococcus faecalis and 2 µg/mL (≈ 6.09 µM) in the experiment on Streptococcus pyogenes.
Regarding `NC(=O)[C@H]1CN(c2ccc(N3CCCOCC3)cc2)C(=O)O1`, the minimal inhibitory concentration (MIC) was 32 µg/mL (≈ 105 µM) with Staphylococcus aureus, 32 µg/mL (≈ 105 µM) with Streptococcus pneumoniae, 64 µg/mL (≈ 210 µM) against Enterococcus faecalis and 64 µg/mL (≈ 210 µM) in the experiment on Streptococcus pyogenes.
